Active and inactive are the calls of the source. No cut-off for these calls is given here.
Legend:
[1] = molecular target: T1, Ribonuclease pancreatic (Bos taurus, UniProt P61823); assay: Reversible competitive inhibition of bovine pancreatic RNase A using 2',3'-cCMP as substrate by Lineweaver-Burk plot analysis
T1 sequence (P61823 whole entry): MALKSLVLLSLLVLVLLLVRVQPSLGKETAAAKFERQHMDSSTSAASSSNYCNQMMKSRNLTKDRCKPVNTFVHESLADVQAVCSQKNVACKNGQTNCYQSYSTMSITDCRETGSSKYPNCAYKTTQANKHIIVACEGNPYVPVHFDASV
How it was run: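 Spectrophotometric RNase A assay in 0.1 M Mes–NaOH, pH 6.0, with 0.1 M NaCl, using 2',3'-cCMP as substrate at varied concentrations. Two fixed inhibitor concentrations were run plus a no-inhibitor set. Ki was derived from initial velocities by Lineweaver–Burk analysis.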

[2] = molecular target: T2, Ribonuclease pancreatic (Bos taurus) (UniProt P61823); assay: Inhibition of bovine pancreatic RNase A assessed as degradation of tRNA at 0.35 mM incubated for 2 hrs prior to tRNA addition measured after 30 mins by precipitation assay
T2 sequence (whole entry): T1 sequence (P61823 whole entry)
How it was run: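 RNase A (1.31 μM) preincubated with compound (0.35 mM) 2 h at 37 °C; aliquot then mixed with tRNA (5 mg/mL) in Tris–HCl pH 7.5 with 5 mM EDTA and 0.5 mg/mL HSA, 30 min at 25 °C. Quenched with ice-cold 1.14 M perchloric acid/6 mM uranyl acetate, 30 min on ice, centrifuged; diluted supernatant A260 compared with control.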

[3] = molecular target: T2, Ribonuclease pancreatic (Bos taurus); assay: Inhibition of bovine pancreatic RNase A assessed as degradation of tRNA at 0.06 to 0.24 mM incubated for 3 hrs prior to tRNA addition measured after 30 mins by agarose gel electrophoresis
How it was run: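 RNase A (1.26 μM stock) preincubated 3 h with compound at 0.06, 0.12, 0.18 and 0.24 mM in 100 μL. Aliquot then mixed with tRNA (5.0 mg/mL, freshly dissolved in RNase-free water) for 30 min. Run on 1.1% agarose gel in 0.04 M TAE, pH 8.0. Residual tRNA visualized by ethidium bromide staining under UV.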

[4] = molecular target: T2, Ribonuclease pancreatic (Bos taurus); assay: Inhibition of bovine pancreatic RNase A assessed as degradation of tRNA at 0.07 to 0.20 mM incubated for 3 hrs prior to tRNA addition measured after 30 mins by agarose gel electrophoresis
How it was run: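 RNase A (1.51 μM stock) preincubated 3 h with compound at 0.07, 0.14 and 0.20 mM in 100 μL. Aliquot then mixed 1:1 with tRNA (5.0 mg/mL, freshly dissolved in RNase-free water) and held 30 min. Sample buffer with glycerol and bromophenol blue was added. Run on 1.1% agarose gel in 0.04 M TAE, pH 8.0. Residual tRNA seen by ethidium bromide staining under UV.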

[5] = molecular target: T2, Ribonuclease pancreatic (Bos taurus); conditions: 0.05 to 0.20 mM
[6] = molecular target: T2, Ribonuclease pancreatic (Bos taurus); conditions: 0.05 to 0.24 mM

Row | SMILES | Ki [1] | inhibition [2] | inhibition [3] | inhibition [4] | inhibition [5] | inhibition [6]
1 | Cc1cn([C@H]2C[C@H](SCC(=O)O)[C@@H](CSCC(=O)O)O2)c(=O)[nH]c1=O | 93 µM | 18% | Active | – | – | –
2 | Cc1cn([C@H]2C[C@H](S(=O)(=O)CC(=O)O)[C@@H](CO)O2)c(=O)[nH]c1=O | 88 µM | 25% | Active | – | – | –
3 | Cc1cn([C@H]2C[C@H](OCC(=O)O)[C@@H](CO)O2)c(=O)[nH]c1=O | 267 µM | 13% | – | Active | – | –
4 | COC(=O)CS(=O)(=O)C[C@H]1O[C@@H](n2cc(C)c(=O)[nH]c2=O)C[C@@H]1S(=O)(=O)CC(=O)OC | 267 µM | 15% | – | Active | – | –
5 | COC(=O)CSC[C@H]1O[C@@H](n2cc(C)c(=O)[nH]c2=O)C[C@H]1SCC(=O)OC | – | 5% | – | Active | – | –
6 | Cc1cn([C@H]2C[C@H](NCC(=O)O)[C@@H](CO)O2)c(=O)[nH]c1=O | 186 µM | 19% | – | Active | – | –
7 | COC(=O)CS(=O)(=O)C[C@H]1O[C@@H](n2cc(C)c(=O)[nH]c2=O)C[C@H]1S(=O)(=O)CC(=O)OC | 242 µM | 12% | – | Active | – | –
8 | Cc1cn([C@H]2C[C@@H](SCC(=O)O)[C@@H](CSCC(=O)O)O2)c(=O)[nH]c1=O | 108 µM | 16% | – | – | – | –
9 | Cc1cn([C@H]2C[C@H](SCC(=O)O)[C@@H](CO)O2)c(=O)[nH]c1=O | 169 µM | 17% | – | Active | – | –
10 | Cc1cn([C@H]2C[C@H](S(=O)(=O)CC(=O)O)[C@@H](CS(=O)(=O)CC(=O)O)O2)c(=O)[nH]c1=O | 25 µM | 35% | – | – | Active | –
11 | COC(=O)CS(=O)(=O)C[C@H]1O[C@@H](n2cc(C)c(=O)[nH]c2=O)C[C@@H]1O | 202 µM | 14% | – | Active | – | –
12 | Cc1cn([C@H]2C[C@@H](S(=O)(=O)CC(=O)O)[C@@H](CS(=O)(=O)CC(=O)O)O2)c(=O)[nH]c1=O | 39 µM | 33% | – | – | – | Active
13 | Cc1cn([C@H]2C[C@H](O)[C@@H](CS(=O)(=O)CC(=O)O)O2)c(=O)[nH]c1=O | 95 µM | 22% | Active | – | – | –
14 | COC(=O)CS(=O)(=O)[C@H]1C[C@H](n2cc(C)c(=O)[nH]c2=O)O[C@@H]1CO | 140 µM | 18% | – | Active | – | –
15 | CCOC(=O)CN[C@H]1C[C@H](n2cc(C)c(=O)[nH]c2=O)O[C@@H]1CO | 504 µM | 7% | – | Active | – | –
16 | COC(=O)CS[C@H]1C[C@H](n2cc(C)c(=O)[nH]c2=O)O[C@@H]1CO | 757 µM | 3% | – | Active | – | –

Source: ChEMBL document CHEMBL2413053, “3'-Oxo-, amino-, thio- and sulfone-acetic acid modified thymidines: effect of increased acidity on ribonuclease A inhibition” (Bioorg Med Chem, 2013)
